Measurements reported in ChEMBL document CHEMBL1150381, “Effects of amide constituents from pepper on adipogenesis in 3T3-L1 cells” (Bioorg Med Chem Lett, 2008).
The source made the active and inactive calls. No cut-off for these calls is given here.

How the values were obtained:
[1] = system: 3T3-L1; test: Antidiabetic activity in mouse 3T3L1 cells assessed as enhancement of triglyceride accumulation at 1 uM; format: functional
In short: (§1)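 3T3-L1 cells (5.0 × 10^4/well) in DMEM + 10% FCS; after 24 h differentiated 72 h in high-glucose DMEM/10% FCS with 1 µM dexamethasone, 0.5 mM IBMX, 5 µg/mL insulin, then maintenance medium (10% FCS, 5 µg/mL insulin) 4 days. Compound in DMSO (final 0.1%) in both media. Day 8: cells sonicated in water, triglyceride measured by enzymatic kit; means ± SEM, n = 4.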

[2] = system: 3T3-L1; test: Antidiabetic activity in mouse 3T3L1 cells assessed as enhancement of triglyceride accumulation at 3 uM; format: functional; in short: as §1
[3] = system: 3T3-L1; test: Antidiabetic activity in mouse 3T3L1 cells assessed as enhancement of triglyceride accumulation at 10 uM; format: functional; in short: as §1
[4] = system: 3T3-L1; test: Antidiabetic activity in mouse 3T3L1 cells assessed as enhancement of triglyceride accumulation at 30 uM; format: functional; in short: as §1
[5] = system: 3T3-L1; test: Cytotoxicity against mouse 3T3L1 cells at 30 uM; format: cell-based; conditions: 3t3-l1, 30 µM
In short: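 Cells differentiated and treated through day 8 as in triglyceride assay; cytotoxicity at 30 µM judged by cell detachment from culture plate surface.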

[6] = system: 3T3-L1; test: Increase in 2-deoxyglucose uptake in mouse 3T3L1 cells at 3 uM by liquid scintillation counter; format: functional, cell-based
In short: (§2)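 Cells differentiated as for triglyceride assay with compound in DMSO (final 0.1%) in differentiation and maintenance media. Day 8: serum-free 4 h, KRP buffer wash, 20 min with 100 nM insulin, then 0.1 mM 2-deoxyglucose plus [3H]2-deoxyglucose (1 µCi/mL) 10 min at 37 °C. Lysed in 1 M NaOH, neutralized, scintillation counted; cytochalasin B (20 µM) nonspecific uptake subtracted.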

[7] = system: 3T3-L1; test: Increase in 2-deoxyglucose uptake in mouse 3T3L1 cells by liquid scintillation counter; format: functional, cell-based; in short: as §2
[8] = system: 3T3-L1; test: Induction of adiponectin release to medium in mouse 3T3L1 cells at 10 uM by ELISA; format: functional, cell-based
In short: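 3T3-L1 cells (5.0 × 10^4/well) differentiated, then maintenance medium 4 days; compound in DMSO (final 0.1%) present in media; on day 8 adiponectin in culture medium quantified by ELISA.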

[9] = system: 3T3-L1; test: Increase in adiponectin mRNA expression in mouse 3T3L1 cells at 10 uM after 4 days by RT-PCR; format: functional, cell-based
In short: (§3)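 3T3-L1 cells (1.0 × 10^6/well) in DMEM + 10% FCS, differentiated with compound; control 0.1% DMSO; mRNA levels of adiponectin, PPARγ2, GLUT4, IRS-1 assessed; means ± SEM, n = 3.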

[10] = system: 3T3-L1; test: Increase in GLUT4 mRNA expression in mouse 3T3L1 cells after 4 days by RT-PCR; format: functional, cell-based; in short: as §3
[11] = system: 3T3-L1; test: Increase in PPARgamma2 mRNA expression in mouse 3T3L1 cells after 4 days by RT-PCR; format: functional, cell-based; in short: as §3
[12] = system: 3T3-L1; test: Increase in IRS1 mRNA expression in mouse 3T3L1 cells at 30 uM after 4 days by RT-PCR; format: functional, cell-based; in short: as §3

## CCOC(=O)/C=C/C=C/CC/C=C/c1ccc2c(c1)OCO2
[1]
  Activity: 2.9%
[2]
  Activity: 2.9%
[3]
  Activity: 1.2%
[4]
  Activity: 8.7%

## O=C(/C=C/CCCC/C=C/c1ccc2c(c1)OCO2)N1CCCCC1 [PIPERNONALINE]
[1]
  Activity: 1%
[2]
  Activity: 5.4%
[3]
  Activity: 10.5%
[5]
  Activity: -61.2%

## CC(C)CNC(=O)/C=C/C=C/CCCCCCCC/C=C/c1ccc2c(c1)OCO2 [BRACHYSTAMIDE B]
[1]
  Activity: 11.1%
[2]
  Activity: 18.5%
[3]
  Activity: 16.8%
[4]
  Activity: 13.7%

## O=C(/C=C/CCc1ccc2c(c1)OCO2)N1CCCCC1 [PIPERANINE]
[1]
  Activity: 20.4%
[2]
  Activity: 19.1%
[3]
  Activity: 13.1%
[4]
  Activity: 8.3%

## CC(C)CNC(=O)/C=C/C=C/CCCC/C=C/c1ccc2c(c1)OCO2 [RETROFRACTAMIDE B]
[1]
  Activity: 18.8%
[2]
  Activity: 29.9%
[3]
  Activity: 28.4%
[4]
  Activity: 27.6%

## O=C(CCCCCC/C=C/c1ccc2c(c1)OCO2)N1CCCCC1 [PIPERROLEIN B]
[1]
  Activity: -2.8%
[2]
  Activity: 30.3%
[3]
  Activity: 20.9%
[4]
  Activity: 9.4%

## O=C(/C=C/C=C/CCCC/C=C/c1ccc2c(c1)OCO2)N1CCCCC1 [PIPERUNDECALIDIENE]
[1]
  Activity: -13%
[2]
  Activity: -7.3%
[3]
  Activity: 7.3%
[5]
  Activity: -60.8%

## Cc1c(C)c2c(c(C)c1O)CCC(C)(COc1ccc(CC3SC(=O)NC3=O)cc1)O2 (centres undefined) [TROGLITAZONE]
[1]
  Activity: 33.8%
[2]
  Activity: 40.5%
[3]
  Activity: 39.6%
[6]
  Activity: Active

## CC(C)CNC(=O)/C=C/CCCCCC/C=C/c1ccc2c(c1)OCO2 [PIPERCHABAMIDE D]
[1]
  Activity: 1.7%
[2]
  Activity: 8%
[3]
  Activity: 8.5%
[4]
  Activity: 4.7%

## O=C(O)/C=C/C=C/CC/C=C/c1ccc2c(c1)OCO2
[1]
  Activity: -3.9%
[2]
  Activity: 1.5%
[3]
  Activity: 3.9%
[4]
  Activity: -7.3%

## CCCCCCCCCCCCC/C=C/C=C/C(=O)NCC(C)C
[1]
  Activity: 14.1%
[2]
  Activity: 3.3%
[3]
  Activity: 19.6%
[4]
  Activity: 20.6%

## O=C(/C=C/C=C/c1ccc2c(c1)OCO2)N1CCCCC1 [PIPERINE]
[1]
  Activity: -1.2%
[2]
  Activity: -3.9%
[3]
  Activity: -14.2%
[4]
  Activity: -1.2%

## CCCCC/C=C/C=C/C(=O)NCC(C)C [PELLITORIN]
[1]
  Activity: 4.4%
[2]
  Activity: 18.2%
[3]
  Activity: 10%
[4]
  Activity: 6.2%

## CCCCCCC/C=C/C=C/C(=O)NCC(C)C
[1]
  Activity: 10.1%
[2]
  Activity: 16.3%
[3]
  Activity: 11.1%
[4]
  Activity: 15.3%

## O=C(/C=C/C=C/CC/C=C/c1ccc2c(c1)OCO2)N1CCCCC1 [DEHYDROPIPERNOLINE]
[1]
  Activity: 0.5%
[2]
  Activity: 1.8%
[3]
  Activity: 1.5%
[5]
  Activity: -19.9%

## CC(C)CNC(=O)/C=C/C=C/CCCCCC/C=C/c1ccc2c(c1)OCO2 [GUINEENSINE]
[1]
  Activity: 1.5%
[2]
  Activity: 9.7%
[3]
  Activity: 0.8%
[4]
  Activity: 2%

## O=C(/C=C/C=C/CCCCCC/C=C/c1ccc2c(c1)OCO2)N1CCCCC1 [PIPERCHABAMIDE C]
[1]
  Activity: 9.4%
[2]
  Activity: 17.6%
[3]
  Activity: -10.2%
[4]
  Activity: -11%

## CCCCC/C=C\CCCCCCCC/C=C/C=C/C(=O)NCC(C)C
[1]
  Activity: -3%
[2]
  Activity: -7.2%
[3]
  Activity: 7.2%
[4]
  Activity: 20.2%

## CC(C)CNC(=O)/C=C/C=C/c1ccc2c(c1)OCO2 [PIPERLONGUMININE]
[1]
  Activity: 19.5%
[2]
  Activity: 28.1%
[3]
  Activity: 31.8%
[4]
  Activity: 20.4%

## CC(C)CNC(=O)/C=C/C=C/CC/C=C/c1ccc2c(c1)OCO2 [RETROFRACTAMIDE A]
[1]
  Activity: 25.1%
[2]
  Activity: 27.3%
[3]
  Activity: 27.8%
[4]
  Activity: 33.3%
[7]
  Activity: Dose-dependent effect
[6]
  Activity: Active
[8]
  Activity: Active
[9]
  Activity: Active
[10]
  Activity: Active
[11]
  Activity: Active
[12]
  Activity: Active

## COC(=O)/C=C/C=C/c1ccc2c(c1)OCO2 [METHYL PIPERATE]
[1]
  Activity: 5.2%
[2]
  Activity: 17.8%
[3]
  Activity: 25.2%
[4]
  Activity: 17.1%

## CC(C)CNC(=O)/C=C/CCCC/C=C/c1ccc2c(c1)OCO2 [RETROFRACTAMIDE C]
[1]
  Activity: 9.7%
[2]
  Activity: 15%
[3]
  Activity: 22.2%
[4]
  Activity: 15.4%

## O=C(/C=C/CCCCCC/C=C/c1ccc2c(c1)OCO2)N1CCCCC1 [PIPERCHABAMIDE B]
[1]
  Activity: -14.1%
[2]
  Activity: -2.2%
[3]
  Activity: -3.5%
[5]
  Activity: -30.3%
